Data: PubChem BioAssay
A number with no mark means an inactive call.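 The calls were made as follows, unless noted: active = growth inhibition above a set limit, 3 SD over mean compound inhibition, in both replicates (cut at about 43% in these data); inconclusive = above the limit in only one replicate; inactive = at or below the limit in both replicates.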

Test: S. cerevisiae growth inhibition in restrictive medium, OD615, pilot screen, restrictive growth control, yeast lifespan reduction project (AID 706);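 also: modified DeaD lifespan yeast strain shifted to restrictive glucose medium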
Details: OD615, 48 h, at 10 µM, stronger effect = higher value
Summary of the method: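 Material: modified S. cerevisiae; buffer or medium: CSMM-D glucose medium; doses: one concentration, 10 µM final, 0.25% DMSO; incubation: 48 h compound exposure at 30 °C; detection: optical density at 615 nm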

Row | SMILES | growth inhibition
1 | CCOC(=O)c1cc(-c2ccc(C)o2)nn1CCC#N | 4.24%
2 | Cc1cc(C)cc(N(CC(=O)NCc2ccco2)S(=O)(=O)c2c(C)noc2C)c1 | -17.1%
3 | COc1ccc(OCCSc2ncnc3nc[nH]c23)cc1 | 22.4%
4 | Cc1sc2ncnc(Sc3nnc4sc5ccccc5n34)c2c1C | -2.07%
5 | CC(=O)Nc1nc2n(n1)C(c1ccccc1)C=C(c1ccccc1)N2 (stereo not given) | 4.18%
6 | O=C(c1ccc(CS(=O)(=O)c2ccc(Br)cc2)o1)N1CCN(c2ncccn2)CC1 | -7.28%
7 | CC(=O)c1cccc(NC(=O)c2cc(C(C)C)on2)c1 | 0.275%
8 | Cc1ccccc1-c1noc(-c2cccs2)n1 | 6.79%
9 | COc1ccc(OC)c(S(=O)(=O)Nc2ccc(OCC(=O)O)cc2)c1 | -4.85%
10 | CC(=O)Nc1ccc(S(=O)(=O)Nc2cccc(C(=O)NC(C)(C)C)c2)cc1 | -5.24%
11 | CCOC(=O)N1CCN(CC(=O)Nc2cc(OCC)ccc2OCC)CC1 | -19.7%
12 | Cc1cc(C)cc(OCC(=O)Nc2cccc(-c3nc4ncccc4o3)c2)c1 | -1.93%
13 | Oc1ccc(-c2nc3cnccn3c2Nc2ccc3c(c2)OCCO3)cc1 | 6.18%
14 | CCOC(=O)c1ccc(N2C(=O)CC(C3CCCO3)C2=O)cc1 (stereo not given) | 1.21%
15 | CC(=O)N1CCc2cc(S(=O)(=O)Nc3ccccc3N3CCN(C)CC3)ccc21 | -1.75%
16 | CC(=O)c1cccc(NC(=O)C2CCN(S(=O)(=O)c3ccc(F)cc3)CC2)c1 | 1.16%
17 | CCc1nnc(NC(=O)CSc2nnc(Cc3cccn3C)n2C)s1 | 30.4%
18 | CCNc1cc2oc(=O)c(CN3CCOCC3)c(C)c2cc1C | 6.97%
19 | COc1ccc(N=C(N(C)C)P(=O)(N(C)C)N(C)C)cc1 | 0.105%
20 | COC(=O)c1ccc2c(c1)N(C)CCS2 | -2.27%

Row | SMILES | growth inhibition
21 | O=C(CSc1nnc(COc2ccccc2)o1)Nc1nccs1 | 4.11%
22 | COC(=O)c1ccccc1NC(=O)Nc1nnc(N2CCCCC2C)s1 (stereo not given) | 5.2%
23 | Cc1csc(NC(=O)CSc2nnc(Cn3c(=O)sc4ccccc43)n2-c2ccccc2)n1 | 15.3%
24 | CC(C)(C)OC(=O)N1CCC(C(N)=O)CC1 | 0.2%
25 | C=CCSc1nnc2c(n1)OC(c1cccnc1)Nc1ccccc1-2 (stereo not given) | 13.7%
26 | CN(C)/C=N/c1c(C#N)cnn1-c1ccccc1 | -14.5%
27 | COc1ccccc1CCNC(=O)c1cnn2c(C(F)F)cc(C)nc12 | 11.3%
28 | COc1ccc(N2C(=O)CCC(C(=O)N3CCC(C(N)=O)CC3)C2c2ccc(F)cc2)cc1 (stereo not given) | -16.2%
29 | O=C(c1cc(C2CC2)on1)N1CCOCC1 | -0.575%
30 | Clc1ccc(-c2nnn(Cc3nc4ccccc4s3)n2)cc1 | -17.7%
31 | CC(C)C(=O)Nc1ccc2c(c1)C(=O)N(CCC(=O)O)C2=O | -16.1%
32 | COc1ccc(N(CC(=O)NCc2ccccc2OC)S(=O)(=O)c2c(C)nn(C)c2C)cc1 | -16.1%
33 | O=C(c1cncc(Br)c1)N1CCN(c2ccc(N3CCOCC3)nn2)CC1 | 8.3%
34 | CC1(C)CC(=O)C(C=NCCN2CCN(C(=O)CC3CCCC3)CC2)=C(O)C1 | -8.86%
35 | COC(=O)c1c(N2C(=O)CCC2=O)sc2c1CCCC2 | 0.535%
36 | CC1(C)Cc2ccccc2-c2nc(NCCCO)n(-c3ccccc3)c(=O)c21 | -18.9%
37 | CN(Cc1ccccc1)c1nnc(N)s1 | -3.49%
38 | CC(=O)Nc1ccc(-c2cc(NC(C)=O)n(-c3ccccc3)n2)cc1 | -0.26%
39 | COc1ccc(C2C(C(=O)Nc3cc(C)on3)c3ccccc3C(=O)N2C)cc1OC (stereo not given) | 2.73%
40 | CC(=O)Nc1ccc(S(=O)(=O)NCCc2cc3c(C)ccc(C)c3[nH]c2=O)cc1 | -6.53%

Test: doxorubicin toxicity protection in MRP-1 cells – H69AR cells, CellTiter-Glo, duplicate, MRP-1 activator project, pilot screen (AID 807;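 active = viability increase at or above a cutoff of the median across tested compounds plus 3 SD, cut at about 8.5% in these data, passing the limit was not always enough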;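 also: compound pretreatment 18-22 h then 72 h combined with doxorubicin; 0% = doxorubicin alone and 100% = vehicle without doxorubicin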)
Details: H69AR viability with doxorubicin, CellTiter-Glo luminescence; at 10 µM; stronger effect = higher value

Row | SMILES | viability increase
41 | CCOC(=O)c1cc(-c2ccc(C)o2)nn1CCC#N | 0.21%
42 | Cc1cc(C)cc(N(CC(=O)NCc2ccco2)S(=O)(=O)c2c(C)noc2C)c1 | -4.19%
43 | COc1ccc(OCCSc2ncnc3nc[nH]c23)cc1 | -3.5%
44 | Cc1sc2ncnc(Sc3nnc4sc5ccccc5n34)c2c1C | -3.97%
45 | CC(=O)Nc1nc2n(n1)C(c1ccccc1)C=C(c1ccccc1)N2 (stereo not given) | -2.94%
46 | O=C(c1ccc(CS(=O)(=O)c2ccc(Br)cc2)o1)N1CCN(c2ncccn2)CC1 | -4.3%
47 | CC(=O)c1cccc(NC(=O)c2cc(C(C)C)on2)c1 | -1.46%
48 | Cc1ccccc1-c1noc(-c2cccs2)n1 | -4.68%
49 | COc1ccc(OC)c(S(=O)(=O)Nc2ccc(OCC(=O)O)cc2)c1 | -0.45%
50 | CC(=O)Nc1ccc(S(=O)(=O)Nc2cccc(C(=O)NC(C)(C)C)c2)cc1 | -1.14%
51 | CCOC(=O)N1CCN(CC(=O)Nc2cc(OCC)ccc2OCC)CC1 | -6.22%
52 | Cc1cc(C)cc(OCC(=O)Nc2cccc(-c3nc4ncccc4o3)c2)c1 | -1.93%
53 | Oc1ccc(-c2nc3cnccn3c2Nc2ccc3c(c2)OCCO3)cc1 | -6.18%
54 | CCOC(=O)c1ccc(N2C(=O)CC(C3CCCO3)C2=O)cc1 (stereo not given) | -2.28%
55 | CC(=O)N1CCc2cc(S(=O)(=O)Nc3ccccc3N3CCN(C)CC3)ccc21 | -1.49%
56 | CC(=O)c1cccc(NC(=O)C2CCN(S(=O)(=O)c3ccc(F)cc3)CC2)c1 | -2.82%
57 | CCc1nnc(NC(=O)CSc2nnc(Cc3cccn3C)n2C)s1 | -1.23%
58 | CCNc1cc2oc(=O)c(CN3CCOCC3)c(C)c2cc1C | -1.46%
59 | COc1ccc(N=C(N(C)C)P(=O)(N(C)C)N(C)C)cc1 | -1.44%
60 | COC(=O)c1ccc2c(c1)N(C)CCS2 | -0.04%

Row | SMILES | viability increase
61 | O=C(CSc1nnc(COc2ccccc2)o1)Nc1nccs1 | -2.31%
62 | COC(=O)c1ccccc1NC(=O)Nc1nnc(N2CCCCC2C)s1 (stereo not given) | -0.77%
63 | Cc1csc(NC(=O)CSc2nnc(Cn3c(=O)sc4ccccc43)n2-c2ccccc2)n1 | -1.37%
64 | CC(C)(C)OC(=O)N1CCC(C(N)=O)CC1 | -0.33%
65 | C=CCSc1nnc2c(n1)OC(c1cccnc1)Nc1ccccc1-2 (stereo not given) | -2.34%
66 | CN(C)/C=N/c1c(C#N)cnn1-c1ccccc1 | -1.11%
67 | COc1ccccc1CCNC(=O)c1cnn2c(C(F)F)cc(C)nc12 | -0.37%
68 | COc1ccc(N2C(=O)CCC(C(=O)N3CCC(C(N)=O)CC3)C2c2ccc(F)cc2)cc1 (stereo not given) | -0.33%
69 | O=C(c1cc(C2CC2)on1)N1CCOCC1 | 0.15%
70 | Clc1ccc(-c2nnn(Cc3nc4ccccc4s3)n2)cc1 | -2.27%
71 | CC(C)C(=O)Nc1ccc2c(c1)C(=O)N(CCC(=O)O)C2=O | 0.2%
72 | COc1ccc(N(CC(=O)NCc2ccccc2OC)S(=O)(=O)c2c(C)nn(C)c2C)cc1 | -3.37%
73 | O=C(c1cncc(Br)c1)N1CCN(c2ccc(N3CCOCC3)nn2)CC1 | -2.32%
74 | CC1(C)CC(=O)C(C=NCCN2CCN(C(=O)CC3CCCC3)CC2)=C(O)C1 | -1.93%
75 | COC(=O)c1c(N2C(=O)CCC2=O)sc2c1CCCC2 | -2.89%
76 | CC1(C)Cc2ccccc2-c2nc(NCCCO)n(-c3ccccc3)c(=O)c21 | -0.84%
77 | CN(Cc1ccccc1)c1nnc(N)s1 | -2%
78 | CC(=O)Nc1ccc(-c2cc(NC(C)=O)n(-c3ccccc3)n2)cc1 | -1.76%
79 | COc1ccc(C2C(C(=O)Nc3cc(C)on3)c3ccccc3C(=O)N2C)cc1OC (stereo not given) | 0.61%
80 | CC(=O)Nc1ccc(S(=O)(=O)NCCc2cc3c(C)ccc(C)c3[nH]c2=O)cc1 | -0.47%
